Source: ChEMBL document CHEMBL5661984, “Allosteric ligands for the pharmacologically dark receptors GPR68 and GPR65” (Nature, 2015)
Calls of active or inactive are those of the source.

Assays:
[1] = Positive allosteric modulator activity at GPR68 H269F mutant transfected in human HEK293T cells assessed as proton-mediated calcium release at 10 uM incubated for 10 mins by Fluo-4 Direct calcium dye based FLIPR assay (reference value: 1.57 +/- 0.01 %); settings: HEK-293T, condition central nervous system disease
[2] = molecular target: T1, G-protein coupled receptor 68 (Homo sapiens, UniProt Q15743); assay: Positive allosteric modulator activity at HA-tagged GPR68 expressed in human HEK293T cells assessed as activation of p42/p44 MAP kinase at pH 7.4 by immunoblotting analysis; format: cell-based; settings: filed as positive allosteric modulator
In short: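 HEK293 cells stably expressing N-terminal HA-tagged human GPR68 (vector-only line as control), selected with 250 μg/ml G418. Confluent cells were switched to Hams-F12 at pH 8.0 or 7.4 for 1 h, then given vehicle or 50 μM compound for 10 min. Lysate immunoblots were probed for HA, total VASP, p-p42/p44 and β-actin, read with infrared-fluorophore secondaries.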

[3] = molecular target: T1, G-protein coupled receptor 68; assay: Positive allosteric modulator activity at GPR68 expressed in human HEK293T cells assessed as proton-mediated calcium release at 10 uM incubated for 10 mins by Fluo-4 Direct calcium dye based FLIPR assay (reference value: 1.30 %); format: functional, cell-based
Mus musculus = species on record: Mus musculus; assay: […] activity against GPR68 knockout C57BL/6 mouse assessed as contextual memory retrieval; format: functional, organism-based
In short: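 Fear conditioning in wild-type and GPR68 KO C57BL/6J congenic mice. Training was 8 min: 3 pairings of a 30-s, 90 dB, 5 kHz tone with a 2-s, 0.6 mA foot shock. Context freezing scored at 24 h over 5 min; cue test at 48 h over 6 min. Freezing defined as no movement for 0.5 s. Compound 10 mg/kg in 10% Tween 80 or saline, 30 min before training. n=6–8 per group. Two-way ANOVA with Bonferroni post-hoc test.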

[4] = Positive allosteric modulator activity at GPR68 R189L mutant expressed in human HEK293T cells assessed as cAMP production in presence of H+ proton by Split-luciferase based luminescence counter analysis (reference value: 1.4 %); settings: HEK-293T, condition central nervous system disease
In short: (§1)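 Proton concentration-response of GPR68 (wild type or E160A/K/Q, R189L/M, H269F mutants) in transiently transfected HEK293-T cells. Read-out: GloSensor cAMP, with luciferin loading 90 min at 37°C at pH 8.4. Run with and without increasing modulator concentrations; 20 min at room temperature before luminescence. Proton KA fixed to the proton EC50 without modulator. KB, τA, α, β fitted globally with an operational allosteric model. n=4.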

[5] = Positive allosteric modulator activity at GPR68 H269F mutant expressed in human HEK293T cells assessed as cAMP production in presence of H+ proton by Split-luciferase based luminescence counter analysis (reference value: 17.7+/-0.8 %); settings: HEK-293T, condition central nervous system disease; in short: as §1
[6] = Positive allosteric modulator activity at GPR68 R189L mutant expressed in human HEK293T cells assessed as cAMP production in presence of H+ proton by Split-luciferase based luminescence counter analysis (reference value: 7.20+/-0.03); format: cell-based; settings: HEK-293T; in short: as §1
[7] = molecular target: C-X-C chemokine receptor type 4 (Homo sapiens) (UniProt P61073); assay: Agonist activity against CXCR4 receptor (unknown origin) transfected in human HEK293T cells at 10 uM incubated for 15 mins in presence of CXCL12 by luminescence counter analysis; format: functional, cell-based
In short: (§2)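 HEK293-T cells transiently transfected with CXCR4 and the GloSensor cAMP reporter, plated in DMEM with 1% dialyzed FBS. Test compound at 10 μM in 20 mM HEPES/HBSS, pH 7.4, 15 min at room temperature. Agonist mode: luciferin (4 mM final) plus 200 nM isoproterenol added, 20 min. Antagonist mode: compound 10 min, then reference agonist at EC80 for 10 min, then luciferin/isoproterenol. Luminescence read. CXCL12 (1 or 3 μM) is the agonist control and AMD3100 (10 μM) the antagonist control. n=2.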

[8] = Binding affinity to GPR68 E160K mutant expressed in human HEK293T cells assessed as cAMP production in presence of H+ proton by Split-luciferase based luminescence counter analysis; settings: condition central nervous system disease; in short: as §1
[9] = molecular target: C-X-C chemokine receptor type 4 (Homo sapiens) (UniProt P61073); assay: Antagonist activity against CXCR4 receptor (unknown origin) transfected in human HEK293T cells at 10 uM incubated for 15 mins in presence of AMD3100 by luminescence counter analysis; format: functional, cell-based; in short: as §2
[10] = Toxicity in C57BL/6 mouse assessed as cued memory retrieval by Morris water maze test; settings: in vivo
[11] = Binding affinity to GPR68 E160Q mutant expressed in human HEK293T cells assessed as cAMP production in presence of H+ proton by Split-luciferase based luminescence counter analysis; settings: condition central nervous system disease; in short: as §1
[12] = Binding affinity to GPR68 H269F mutant expressed in human HEK293T cells assessed as cAMP production in presence of H+ proton by Split-luciferase based luminescence counter analysis; settings: condition central nervous system disease; in short: as §1
[13] = Positive allosteric modulator activity at GPR68 R189L mutant transfected in human HEK293T cells assessed as proton-mediated calcium release at 10 uM incubated for 10 mins by Fluo-4 Direct calcium dye based FLIPR assay (reference value: 6.85 +/- 0.02); format: cell-based; settings: HEK-293T
[14] = Positive allosteric modulator activity at GPR68 R189M mutant transfected in human HEK293T cells assessed as proton-mediated calcium release at 10 uM incubated for 10 mins by Fluo-4 Direct calcium dye based FLIPR assay (reference value: 1.43 +/- 0.01 %); settings: HEK-293T, condition central nervous system disease
[15] = Positive allosteric modulator activity at GPR68 R189M mutant expressed in human HEK293T cells assessed as cAMP production in presence of H+ proton by Split-luciferase based luminescence counter analysis (reference value: 3.7 %); settings: HEK-293T, condition central nervous system disease; in short: as §1

Sequence of C-X-C chemokine receptor type 4 (Homo sapiens) (P61073 whole entry): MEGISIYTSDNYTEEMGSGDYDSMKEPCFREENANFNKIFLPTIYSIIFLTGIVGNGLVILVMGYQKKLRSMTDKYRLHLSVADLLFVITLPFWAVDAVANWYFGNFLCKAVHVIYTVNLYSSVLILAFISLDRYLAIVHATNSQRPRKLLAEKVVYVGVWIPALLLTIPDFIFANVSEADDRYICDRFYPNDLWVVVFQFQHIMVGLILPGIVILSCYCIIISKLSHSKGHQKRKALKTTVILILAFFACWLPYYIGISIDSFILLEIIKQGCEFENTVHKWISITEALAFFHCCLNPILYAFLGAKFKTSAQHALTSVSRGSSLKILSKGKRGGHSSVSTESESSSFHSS
T1 sequence (Q15743 whole entry): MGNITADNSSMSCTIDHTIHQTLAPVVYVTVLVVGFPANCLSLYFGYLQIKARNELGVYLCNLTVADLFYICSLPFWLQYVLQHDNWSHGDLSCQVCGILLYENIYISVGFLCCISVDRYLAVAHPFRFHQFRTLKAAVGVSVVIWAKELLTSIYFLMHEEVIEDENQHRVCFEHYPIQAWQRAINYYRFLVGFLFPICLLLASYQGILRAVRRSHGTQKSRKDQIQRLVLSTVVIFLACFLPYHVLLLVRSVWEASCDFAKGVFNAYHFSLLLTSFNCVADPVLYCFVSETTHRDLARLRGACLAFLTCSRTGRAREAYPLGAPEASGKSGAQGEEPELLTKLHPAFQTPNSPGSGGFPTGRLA

Activity [2]: Active | Emax [3]: 1.07% | Activity [7]: inactive | Activity [9]: inactive | EC50 [13]: 87.1 nM
Compound: Nc1nc(NCc2ccccc2)nc(-c2ccccc2CO)n1 [Ogerin]
Emax at 10 µM [1]: 1.56% | Activity (Mus musculus): inactive | Emax [4]: 5.3% | Emax [5]: 45.1% | EC50 [6]: 43.7 nM | pKb [8]: 4.98 | Activity [10]: Non-Toxic | pKb [11]: 4.9 | pKb [12]: 4.33 | Emax at 10 µM [14]: 1.36% | Emax [15]: 10%
